From article PMC4423805 (Science (New York, N.Y.), 2015)

Key:
CBFβ = assay: 15N-1H HSQC / STD NMR binding to CBFβ; details: upon addition of compound
[1] = Pharmacokinetics in mouse plasma; type: in vivo
Runt domain = assay: 15N-1H HSQC / STD NMR binding to Runt domain
[2] = biological target: CBFβ-SMMHC binding to the RUNX1 Runt domain; assay: FRET assay of CBFβ-SMMHC binding to RUNX1 Runt domain; details: read-out: FRET IC50; 10 nM Cerulean-Runt domain and 10 nM Venus-CBFβ-SMMHC
Summary of the method: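 FRET binding assay with 10 nM Cerulean-RUNX1 Runt domain and 10 nM Venus-CBFβ-SMMHC titrated with test compound. Read-out is the emission intensity ratio at 525/474 nm. Untagged CBFβ (100 and 1000 nM) served as a dissociation reference. IC50 was fitted from the mean and SD of three independent measurements.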

[3] = Stability in liver microsomes; type: in vitro ADME
[4] = test system: primary human inv(16) AML samples; assay: Colony-forming units, primary inv; type: cell-based
Summary of the method: (§1)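 Colony-forming unit assays on CD34+ purified primary human cells treated with the test compound at set concentrations (5 and 10 μM cited for inv(16) samples): inv(16) AML, normal-karyotype AML, or cord blood. Colonies are expressed as percent of DMSO vehicle control. Assays were run in triplicate, with SD; significance by unpaired t-test.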

ME-1 cells = assay: Annexin V and 7AAD viability staining, ME-1; type: cell-based, human; details: read-out: ME-1 cell growth IC50, 48 hours
Summary of the method: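 ME-1 inv(16) cells exposed to the test compound across a dose range for 48 hours, then scored by annexin V and 7AAD viability staining. Values are normalized to the DMSO-treated group. Each point is the mean of triplicate experiments, with SD.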

CBFβ-SMMHC = assay: Isothermal titration calorimetry; type: binding; details: read-out: dissociation constant (KD), ITC
[5] = test system: primary human AML samples with normal karyotype; assay: Colony-forming units, normal karyotype AML samples; type: cell-based
Summary of the method: as §1

[6] = test system: 11 human leukemia cell lines; assay: Panel of 11 human leukemia cell lines; type: cell-based
[7] = test system: expression of RUNX3, CSF1R, and CEBPA; assay: qRT-PCR expression of RUNX1 target genes, ME-1 cells; type: cell-based, human; details: 6 or 12 hours
Summary of the method: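 qRT-PCR of RUNX3, CSF1R, CEBPA and control gene PIN1 in ME-1 and U937 cells treated with 1 μM test compound for 6 and 12 hours. Expression is normalized to the DMSO control group. Data are means of triplicate experiments with SD; significance by unpaired t-test.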

[8] = test system: Cbfb+/MYH11:Ras+/G12D leukemic cells; assay: inv; type: in vivo, mouse; details: 200 mg/kg of body weight per day for 10 days, days 5 to 15 posttransplantation
Summary of the method: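 Mice (n = 11 per group) were transplanted with 2 × 10^3 Cbfb+/MYH11;Ras+/G12D leukemic cells. After 5 days for engraftment, they received DMSO vehicle or 200 mg/kg/day test compound for 10 days (days 5–15 post-transplant). Disease latency was followed by Kaplan-Meier survival.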

[9] = test system: RUNX1 occupancy at RUNX3, CSF1R, and CEBPA promoters; assay: Chromatin immunoprecipitation of RUNX1 occupancy, ME-1 cells; type: cell-based, human; details: 6 hours
Summary of the method: (§2)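 Chromatin immunoprecipitation of RUNX1 at the RUNX3, CSF1R and CEBPA loci in ME-1 and U937 cells treated with 1 μM test compound for 6 hours. Occupancy is expressed as fold enrichment relative to DMSO-treated cells. Data are means of triplicate experiments with SD; significance by unpaired t-test.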

[10] = test system: primary human AML samples with normal karyotype; assay: Viability; type: cell-based; details: 48 hours
Summary of the method: (§3)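 Primary human AML cells treated with test compound at set concentrations for 48 hours, and viability read by annexin V/7AAD relative to DMSO vehicle. Inv(16) material comprised four CD34+ purified samples; normal-karyotype AML samples were used as given. Each sample was the average of duplicate treatments, with mean and SD across samples.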

[11] = test system: RUNX1 occupancy at RUNX3, CSF1R, and CEBPA promoters; assay: Chromatin immunoprecipitation of RUNX1 occupancy, U937 cells; type: cell-based, human; details: inv(16)-negative U937 cells, 1 μM
Summary of the method: as §2

[12] = test system: primary human inv(16) AML samples; assay: Viability; type: cell-based; details: 48 hours, 5 and 10 μM
Summary of the method: as §3

CBFβ-RUNX1 binding = assay: Coimmunoprecipitation of CBFβ-RUNX1 in ME-1 cells; type: cell-based, human; details: 1 μM
Summary of the method: (§4)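 ME-1 cells treated with 1 μM test compound for 3 and 6 hours. RUNX1 association with CBFβ and with CBFβ-SMMHC was assessed by coimmunoprecipitation, and binding was quantified from three experiments.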

CD34+ cord blood cells = assay: Colony-forming units, CD34+ cord blood cells; type: cell-based, human
Summary of the method: as §1

[13] = test system: normal human bone marrow cells; assay: MTT assay, normal human bone marrow cells; type: cell-based; details: read-out: IC50 in normal human bone marrow cells, 48 hours
Summary of the method: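 Normal human bone marrow cells treated with a dose range of test compound for 48 hours and assessed by MTT conversion. Values are normalized to the DMSO-treated group. Each point is the mean of triplicate experiments, with SD.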

CBFβ-SMMHC-RUNX1 binding = assay: Coimmunoprecipitation of CBFβ-SMMHC-RUNX1 in ME-1 cells; type: cell-based, human; details: 1 μM, 6 hours
Summary of the method: as §4

[14] = test system: RUNX1, CBFβ, and CBFβ-SMMHC; assay: Protein stability of RUNX1, CBFβ and CBFβ-SMMHC; type: cell-based
[15] = Toxicity after 7 days of administration; type: in vivo
[16] = biological target: RUNX1, endogenous in ME-1 cells (human (endogenous in ME-1)) (UniProt Q01196); assay: co-IP
RUNX1, endogenous in ME-1 cells (human (endogenous in ME-1)), sequence (Q01196 whole entry): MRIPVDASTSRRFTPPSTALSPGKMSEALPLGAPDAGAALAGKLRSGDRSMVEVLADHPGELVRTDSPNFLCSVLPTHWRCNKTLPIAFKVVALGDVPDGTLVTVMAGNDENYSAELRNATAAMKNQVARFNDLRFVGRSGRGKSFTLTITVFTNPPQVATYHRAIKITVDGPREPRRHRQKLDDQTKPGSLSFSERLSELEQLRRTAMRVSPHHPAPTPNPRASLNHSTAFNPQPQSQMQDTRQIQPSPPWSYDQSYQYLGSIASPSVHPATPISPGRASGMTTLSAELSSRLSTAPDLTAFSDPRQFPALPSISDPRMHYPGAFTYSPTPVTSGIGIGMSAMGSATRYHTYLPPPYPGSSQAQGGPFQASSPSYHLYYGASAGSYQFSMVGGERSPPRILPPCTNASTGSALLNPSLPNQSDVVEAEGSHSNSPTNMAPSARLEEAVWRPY

CBFβ-SMMHC, sequence (Q13951 1-165 limits assumed): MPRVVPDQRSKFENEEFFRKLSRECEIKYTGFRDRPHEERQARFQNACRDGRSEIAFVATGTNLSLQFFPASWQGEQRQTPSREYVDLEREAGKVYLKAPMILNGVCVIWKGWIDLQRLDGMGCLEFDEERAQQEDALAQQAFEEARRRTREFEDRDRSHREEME

## COc1ccc2nc(-c3ccccn3)[nH]c2c1 [AI-4-57]
CBFβ
  chemical shift changes in HSQC spectrum of CBFβ: chemical shift perturbations
[1]
  half-life (t½): 0.617 h
Runt domain
  interaction with Runt domain by NMR: No interaction was observed
[2]
  IC50: 22000 ± 8000 nM

## FC(F)(F)Oc1ccc2nc(-c3ccccn3)[nH]c2c1 [AI-10-47]
[3]
  stability in liver microsomes: reduced the metabolic liability
[4]
  change in CFUs of inv(16) AML cells: no change
[2]
  IC50: 2000 ± 30 nM

## AI-10-49
ME-1 cells
  IC50: 600 nM
CBFβ-SMMHC
  Kd: 168 nM
[5]
  change in CFUs of AML cells with normal karyotype: no change
[6]
  sensitivity of leukemia cell line panel: ME-1 cells were the only cell line highly sensitive
[7]; 1 μM
  expression of RUNX3, CSF1R, and CEBPA: increased expression
[7]
  expression of control gene PIN1: no effect
[8]
  median latency (survival): 61 days
[9]; 1 μM, relative to DMSO
  RUNX1 occupancy at CEBPA promoter: 8 fold
  RUNX1 occupancy at CSF1R promoter: 2.2 fold
  RUNX1 occupancy at RUNX3 promoter: 8 fold
[9]
  RUNX1 occupancy at control loci: no enrichment was observed
[4]; 5 μM
  inhibition of CFUs of inv(16) AML cells: 40%
[4]; 10 μM
  inhibition of CFUs of inv(16) AML cells: 60%
[10]
  viability of normal karyotype AML samples: not affected
[11]
  RUNX1 occupancy increase in U937 cells: Neither
[12]
  viability of inv(16) patient cells: reduced
CBFβ-RUNX1 binding
  effect on CBFβ-RUNX1 association: only a modest effect
[1]
  half-life (t½): 6.33 h
CD34+ cord blood cells
  change in CFUs of CD34+ cord blood cells: no change
[13]
  IC50: > 25000 nM
CBFβ-SMMHC-RUNX1 binding
  dissociation of RUNX1 from CBFβ-SMMHC: 90%
[14]
  stability of RUNX1, CBFβ, and CBFβ-SMMHC: not affected
[2]
  IC50: 260 ± 10 nM
[15]
  toxicity: no evidence of toxicity

## CBFβ-SMMHC, endogenous in ME-1 cells
[16]
  percent dissociation with AI-10-49 (1 μM, 6 hours): 90%
